The record followed here is ChEMBL document CHEMBL1268865, “Cytotoxic 3,4-seco-Atisane Diterpenoids from Croton barorum and Croton goudotii” (J Nat Prod, 2010).

For orientation: pIC50 means the negative decadic logarithm of the IC50, by convention in mol/L. Read a high pIC50 as a small IC50.

pIC50: −log10 of the molar value.

The subject of assay [1] is K562. The assay can be described thus: Cell cycle arrest in human K562 cells assessed as accumulation at G2/M phase at 4 uM after 24 hrs using propidium iodide staining by flow cytometry (reference value: 12.1%). The format is functional. (In flow cytometry, cells or beads pass a laser one at a time.)
Assay [2] deals with K562. Kind of assay: Cell cycle arrest in human K562 cells assessed as accumulation at G0/G1 phase at 4 uM after 24 hrs using propidium iodide staining by flow cytometry (reference value: 30.1%). The format is functional.
In a further assay the test system is KB. The assay can be described thus: Cytotoxicity against human KB cells after 72 hrs. The format is functional, cell-based. Put shortly: (§1)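 KB, HT29, A549 and HL60 lines were sourced from ATCC, with Taxotere as the reference compound. IC50 is the concentration that reduced cell growth by 50%, reported as the mean of duplicate experiments.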
Another assay has as its system HT-29. Kind of assay: Cytotoxicity against human HT-29 cells after 72 hrs. The format is functional, cell-based. The note with it: HT-29, 72 h. Put shortly: as §1
Another assay has as its system A549. The assay can be described thus: Cytotoxicity against human A549 cells after 72 hrs. The format is functional, cell-based. The note with it: A549, 72 h. Put shortly: as §1
Assay [3] concerns K562. The assay can be described thus: Cell cycle arrest in human K562 cells assessed as accumulation at S phase at 4 uM after 24 hrs using propidium iodide staining by flow cytometry (reference value: 56.7%). The format is functional.
A further assay deals with HL-60. The assay can be described thus: Cytotoxicity against human HL60 cells after 72 hrs. The format is functional, cell-based. The note with it: HL-60, 72 h. Put shortly:
as §1

On to `C=C1C(=O)[C@]23CC[C@@H](C(=C)C)[C@]4(C)CCC(=O)O[C@@]42C[C@H]1C[C@@H]3OC(C)=O` [CROTOBARIN], for which the figures for the Activity with K562 [1], with K562 [2] and in the assay with K562 [3] were 56.5%, 12.3% and 25.7%, respectively. The pIC50 is 5.60 in the assay on KB, 5.68 with HT-29, 6.10 in the assay with A549 and 6.25 in the assay on HL-60.

As to `C=C1C(=O)[C@@]23CC[C@@H]1C[C@@]21OC(=O)CC[C@@]1(C)[C@H](C(=C)C)CC3` [CROTOGOUDIN], the values for the Activity in the assay with K562 [1], in the assay on K562 [2] and with K562 [3] were 33.6%, 22.2% and 31.8%, respectively. Also, the negative logarithm of the IC50 (pIC50) in the assay on KB is 5.82; in the assay on HT-29, 5.72; in the assay on A549, 6.27; with HL-60, 6.31.

Take `CC(=O)O[C@@]12CO[C@@H]1C[C@H](O)[C@@]1(C)C(=O)[C@H](O)C3=C(C)[C@@H](OC(=O)[C@H](O)[C@@H](NC(=O)OC(C)(C)C)c4ccccc4)C[C@@](O)([C@@H](OC(=O)c4ccccc4)[C@H]21)C3(C)C` [DOCETAXEL]: the negative-log IC50 (pIC50) is 6.54 with KB, 6.04 with HT-29, 6.43 with A549 and 6.28 with HL-60.
